OX1R antag-1: OX1R (human) antagonism; OX1R-expressing cells, FRET antagonist read-out; inhibition, % at 6.6 µM; AID 485270; O43613; 330,000 compounds, 1.8% hits; in the data active = inhibition mostly above about 38%, no sharp cut-off; inactive = mostly below about 40%;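 also: 0% = agonist challenge alone and 100% = reference antagonist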
Target sequence (O43613 whole entry, looked up): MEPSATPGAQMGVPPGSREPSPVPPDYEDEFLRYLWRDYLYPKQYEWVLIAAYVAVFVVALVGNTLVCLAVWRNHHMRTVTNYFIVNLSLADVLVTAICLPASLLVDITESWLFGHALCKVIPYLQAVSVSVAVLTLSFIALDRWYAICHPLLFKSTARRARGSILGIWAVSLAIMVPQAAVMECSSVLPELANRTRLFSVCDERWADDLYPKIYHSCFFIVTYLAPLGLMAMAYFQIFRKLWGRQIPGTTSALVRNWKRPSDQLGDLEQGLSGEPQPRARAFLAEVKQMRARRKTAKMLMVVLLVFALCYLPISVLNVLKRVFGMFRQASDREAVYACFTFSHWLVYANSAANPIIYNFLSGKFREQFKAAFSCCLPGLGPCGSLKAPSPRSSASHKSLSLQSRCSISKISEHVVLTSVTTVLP
CHO parental Ca: counter-screen for OX1R antagonists: effect in parental CHO cells; parental CHO-K1, ATP-induced calcium, Fluo-8 fluorescence; inhibition, % at 5.6 µM; 330,000 compounds, 0.63% hits;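 active = inhibition above that plate's mean sample inhibition plus 3 SD, cut at about 26% in these data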;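 also: 0% = ATP-challenged DMSO wells and 100% = DMSO wells without ATP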
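Material: Parental CHO cells | Reagent: ATP | Compound dosing: Single nominal dose of 5.6 µM per compound | Detection: Intracellular calcium via Fluo-8 no-wash fluorescent dye | Read-out: % inhibition of ATP-induced calcium mobilization | Benchmarks: Low control ATP plus DMSO, high control DMSO only | Replicates: Singlicate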
NTR1 agonist: agonists of human neurotensin receptor NTR1; P30989; NTR1-U2OS beta-arrestin-GFP spot imaging, agonist mode; activation, % at 20 µM; 330,000 compounds, 0.17% hits;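 active = activation at or above 40% of the spot to cytoplasm intensity ratio, with at least 20 cells analyzed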;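 also: 0% = DMSO without peptide and 100% = 100 nM NTR1 peptide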
OX1R antag-2: antagonists of human orexin 1 receptor; O43613; CHO/OX1R cells, Fluo-8 calcium fluorescence, orexin A; inhibition, % at 5 µM; 330,000 compounds, 0.43% hits; AID 434989;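 active = inhibition above its plate's threshold, mean inhibition of all tested compounds on the plate plus 3 SD, cut at about 37% in these data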;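 also: 0% = orexin A challenge wells and 100% = SB-334867-A antagonist wells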
TAAR1 agonist: agonists of human TAAR1; 360,000 compounds, 0.99% hits; activation, % at 3 µM; CHO RD-HGA16 TAAR1, Fluo-8 calcium fluorescence; vehicle wells 0%, saturating PEA agonist 100%; Q96RJ0;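 active = activation above the mean activation of all test compounds in the run plus 3 SD, cut at about 38% in these data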
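System: CHO RD-HGA16 cells carrying human TAAR1 plus Gα16; Incubation: 17-24 h seeding, 75 min 37 °C dye, 30 min RT; Measured by: Fluo-8 fluorescence, 5 s baseline then 140 s kinetic read; Control set: DMSO and PEA EC100; Replication: single well for each compound.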
TAAR1 antag: antagonists of human TAAR1; CHO RD-HGA16 TAAR1, Fluo-8 calcium fluorescence, antagonist; inhibition, % at 3 µM; 360,000 compounds, 1.5% hits;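 active = inhibition above a per-plate cutoff, the mean inhibition of test compounds on that plate plus 3 SD, cut at about 49% in these data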;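 also: 0% = DMSO plus EC80 beta-PEA response and 100% = DMSO alone without agonist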
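System: CHO RD-HGA16 cells bearing hTAAR1. Reagent: EC80 β-phenethylamine stimulus. Schedule: seeding 17-24 h prior, 75-min 37 °C, 30-min RT dye loading. Signal: Fluo-8 intracellular calcium dye fluorescence, real-time kinetic reads. Read-out: % inhibition from peak post-agonist over basal fluorescence ratio. Benchmarks: vehicle wells and EC80 agonist wells. Replicates: n of 1.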
TAAR1 ag confirm: confirmation of human TAAR1 agonists; shares compounds with TAAR1 agonist; CHO RD-HGA16 TAAR1, Fluo-8 calcium fluorescence; scaled: DMSO 0%, maximal phenethylamine 100%; activation, % at 3 µM; 2,400 compounds, 82% hits; AID 651783;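 active = activation above a cutoff set at the run's mean compound activation plus 3 SD, cut at about 39% in these data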
Ga16 nonsel ag: nonselective agonist in parental cells, TAAR1 agonist counter-screen; activation, % at 3 µM; AID 651787; CHO-Ga16 parental, Fluo-8 calcium fluorescence; normalized to maximal ATP response, DMSO zero; 2,400 compounds, 50% hits; shares compounds with TAAR1 agonist;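 active = activation above the run cutoff, the mean activation over all tested wells plus 3 SD, cut at about 12% in these data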;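 also: 0% = DMSO wells and 100% = maximal ATP response on the peak over basal ratio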
TAAR1 desensitize: human TAAR1 agonist that also desensitizes the receptor. shares compounds with TAAR1 agonist. CHO RD-HGA16 hTAAR1, Fluo-8 calcium, beta-PEA response inhibition. inhibition, % at 3 µM. 2,400 compounds, 46% hits. AID 651951;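 active = inhibition above the run cutoff, the mean inhibition of all test compounds plus 3 SD, cut at about 49% in these data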;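 also: beta-PEA stimulus applied at its EC80; loss of beta-PEA calcium signal after compound pretreatment read as receptor desensitization; 0% = DMSO with beta-PEA at EC80 and 100% = DMSO alone without agonist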
Ga16 antag count: nonselective Ga16 antagonist in TAAR1 agonist counter-screen; inhibition, % at 3 µM; shares compounds with TAAR1 agonist; 2,400 compounds, 39% hits; CHO-Ga16 ATP-induced calcium, Fluo-8 fluorescence;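 active = inhibition above the plate's mean compound inhibition plus 3 SD, computed per plate, cut at about 22% in these data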;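 also: 0% = EC80 ATP with DMSO and 100% = DMSO wells without ATP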
* hit, by the source's call. The list is not random: actives were taken first. Their share in the collection is about 4%.

Results for CCOc1cc2c(C#N)c(N3CCNCC3)nc(N)c2c(N)n1 ?
OX1R antag-1: 19.9; CHO parental Ca: -14.0; NTR1 agonist: 0.3; OX1R antag-2: -24.0; TAAR1 agonist: 61.0*; TAAR1 antag: 53.6*; TAAR1 ag confirm: 82.8*; Ga16 nonsel ag: 2.6; TAAR1 desensitize: 81.3*; Ga16 antag count: 11.5

How did CCOC(=O)[C@]12CCC=C1N(CCC1=CCCCC1)C(=O)[C@H](CC(=O)NCCc1ccccc1OC)C2 do in these assays?
Ga16 nonsel ag: 0.6; Ga16 antag count: -8.7

Results for O=C(Cc1ccccc1[N+](=O)[O-])N1CCc2ccccc2C1 ?
OX1R antag-1: 14.9; CHO parental Ca: 7.4; NTR1 agonist: 0.9; OX1R antag-2: -1.9; TAAR1 agonist: 6.2; TAAR1 antag: 5.7

Results for N/C(Cc1cccc2ccccc12)=N\OC(=O)c1ccc(Br)o1 ?
TAAR1 agonist: 91.0*; TAAR1 antag: 38.2; TAAR1 ag confirm: 88.8*; Ga16 nonsel ag: 1.4; TAAR1 desensitize: 79.7*; Ga16 antag count: 3.3

Results for COc1cc(C(C)=O)ccc1OCC(O)CNCC(O)c1ccccc1 (stereo unspecified) ?
OX1R antag-1: -3.1; CHO parental Ca: -17.7; NTR1 agonist: -1.2; OX1R antag-2: -27.2; TAAR1 agonist: 91.0*; TAAR1 antag: 35.8; TAAR1 ag confirm: 97.9*; Ga16 nonsel ag: 2.9; TAAR1 desensitize: 73.6*; Ga16 antag count: 0.2

How did COC(=O)C1=C(C)N(CC(C)C)C(=S)NC1c1cccc(Br)c1 (stereo unspecified) do in these assays?
TAAR1 agonist: 3.1; TAAR1 antag: 48.5

How did O=C(O)C1CCCCN1S(=O)(=O)c1cccc2nsnc12 (stereo unspecified) do in these assays?
OX1R antag-1: 22.6; CHO parental Ca: 1.7; NTR1 agonist: 3.8; OX1R antag-2: -6.2

What do the screens show for `O=c1oc2c(O)cccc2cc1-c1nc2ccccc2[nH]1`?
NTR1 agonist: 0.2; TAAR1 agonist: 83.2*; TAAR1 antag: 8.7; TAAR1 ag confirm: 92.9*; Ga16 nonsel ag: 89.5*; TAAR1 desensitize: 45.7; Ga16 antag count: 29.1*

Results for COc1ccc(NC(=O)CSc2ccccc2)c([N+](=O)[O-])c1 ?
OX1R antag-1: 8.7; CHO parental Ca: -9.8; NTR1 agonist: -1.2; OX1R antag-2: -35.4; TAAR1 agonist: 0.9; TAAR1 antag: -7.6

What do the screens show for `O=C(COC(=O)c1cc(Br)ccc1O)NNC(=O)c1cccs1`?
OX1R antag-1: -2.9; CHO parental Ca: -3.5; NTR1 agonist: -1.4; OX1R antag-2: 4.5; TAAR1 agonist: -0.2; TAAR1 antag: 3.9

How did COc1cc(C(=O)CCN2CCC(c3ccccc3)C2)cc(OC)c1OC (stereo unspecified) do in these assays?
OX1R antag-1: 11.4; CHO parental Ca: -17.2; NTR1 agonist: -1.7; OX1R antag-2: -34.3; TAAR1 agonist: 92.2*; TAAR1 antag: 85.8*; TAAR1 ag confirm: 105.2*; Ga16 nonsel ag: 0.2; TAAR1 desensitize: 95.6*; Ga16 antag count: 5.1
